Most compounds without a hit are left out; they make up all but 3.8% or so of the library.
MPTP block: inhibitors of mitochondrial permeability transition pore | isolated mouse mitochondria, Ca2+ swelling absorbance, 30 min | inhibition, % at 10 µM | hit rate 1.4% among 360,000 | AID 602449;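 active means inhibition of 50% or more, scaled per plate between neutral and stimulator controls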;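 further: 0% = DMSO wells given calcium and 100% = 1 mM EGTA wells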
Exocytosis inh: lytic granule exocytosis inhibition | TALL-104 LAMP-1 surface exposure, flow cytometry; cells stimulated with thapsigargin and PMA | inhibition, % at 10 µM | hit rate 0.66% among 360,000 | AID 651702;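 active means inhibition above about 55%, limit read from the data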
T cell HTS: T cell immune modulators affecting CD8 T cell-vesicle binding; hit rate 0.068% among 330,000; 2C CD8+ T cell-vesicle binding, flow cytometry; hits give low values; response (vesicle binding), % at 7 µM;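 active means response, share of CD8 T cells binding vesicles, and their 90th percentile fluorescence all below set limits, cut at about 80% in these data, passing the limit was not always enough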;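 further: values below 100% mean blocked vesicle binding to the CD8+ T cells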
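Material: murine 2C transgenic CD8+ T lymphocytes / Also added: QL9-peptide-loaded Drosophila micro-vesicles bearing Ld, ICAM-1 and B7-1 / Schedule: binding step 1.5 h, 37 °C, antibody labelling 20 min, ice / Signal: flow cytometry, PE anti-B7-1 (FL2) versus Alexa647 anti-CD8 (FL8), PFA-fixed / Evaluation: percent CD8+ FL2 mean versus row control / Benchmarks: naked versus QL9-loaded vesicles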
Beta2AR agonist: agonists of human beta-2 adrenergic receptor inducing internalization | P07550 | Am2.2-beta2AR cells, FAP receptor internalization, flow cytometry | response, % (concentration not given with the values) | hit rate 0.43% among 340,000 | AID 504454;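 active means response above a set limit, near 3 SD of response in nonfluorescent compounds, cut at about 42% in these data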
Target sequence (P07550 whole entry, looked up): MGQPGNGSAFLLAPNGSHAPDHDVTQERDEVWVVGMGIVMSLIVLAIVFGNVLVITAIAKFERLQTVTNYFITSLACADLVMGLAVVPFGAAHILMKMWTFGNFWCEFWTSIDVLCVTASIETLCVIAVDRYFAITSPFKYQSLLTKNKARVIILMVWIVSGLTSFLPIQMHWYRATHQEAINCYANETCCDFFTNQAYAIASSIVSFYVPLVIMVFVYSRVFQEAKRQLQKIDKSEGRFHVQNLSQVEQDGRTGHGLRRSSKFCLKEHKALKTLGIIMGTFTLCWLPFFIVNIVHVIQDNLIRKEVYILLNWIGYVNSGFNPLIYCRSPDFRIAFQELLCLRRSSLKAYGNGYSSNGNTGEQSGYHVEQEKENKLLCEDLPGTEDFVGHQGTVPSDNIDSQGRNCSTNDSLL
rCAG binder: molecules binding r(CAG) RNA repeats; AID 651821; hit rate 1.3% among 370,000; inhibition, % at 3 µM; r(CAG) RNA repeat, TO-PRO-1 dye displacement fluorescence;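 active means inhibition above the plate cutoff, the mean of all test compounds on that plate plus 3 SD, cut at about 35% in these data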;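 further: 0% = DMSO alone and 100% = 100 µM mitoxantrone as full dye displacement; higher means more dye released from RNA so lower well fluorescence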
V-ATPase pHluor: regulators of yeast V-ATPase proton transport. S. cerevisiae, pHLuorin cytosolic pH fluorescence. response, % at 10 µM. hit rate 0.37% among 350,000; in the data active means response mostly above about 7.3%, no sharp cut-off; inactive means mostly below about 5.4%; further: actives read high
An asterisk follows results filed as active.

How did Cc1cc(C)cc(OCC(=O)Nc2ccccc2N2CCCCC2)c1 do in these assays?
MPTP block: -1; Exocytosis inh: 17; T cell HTS: 219; Beta2AR agonist: 3; rCAG binder: -1; V-ATPase pHluor: -2

Results for COc1ccc(Cl)cc1NC(=S)N(Cc1ccccc1C)CC1CCC(C(=O)O)CC1 (stereo not drawn) ?
MPTP block: -1; Exocytosis inh: 1; T cell HTS: 518; Beta2AR agonist: 5; rCAG binder: 45*; V-ATPase pHluor: 1

What do the screens show for `COC(=O)/C(=C\Nc1ccc(Cl)c2ccccc12)c1ncc(C(F)(F)F)cc1Cl`?
MPTP block: 8; Exocytosis inh: 3; T cell HTS: 346; Beta2AR agonist: -5; V-ATPase pHluor: 3

What do the screens show for `COc1cc(/C=C/[N+](=O)[O-])ccc1OC(=O)c1cc2ccccc2oc1=O`?
MPTP block: 8; Exocytosis inh: 45; T cell HTS: 324; Beta2AR agonist: 54*; rCAG binder: 8; V-ATPase pHluor: -2

How did Cc1cccnc1N(C(=O)Nc1ccccc1)C1=NCC(C)(C)S1 do in these assays?
MPTP block: 0; Exocytosis inh: -3; T cell HTS: 227; Beta2AR agonist: 14; rCAG binder: 2; V-ATPase pHluor: 0

What do the screens show for `CNC(=O)c1cc(C(=O)c2ccc(F)cc2C(F)(F)F)c[nH]1`?
MPTP block: -1; Exocytosis inh: -2; T cell HTS: 0.0*; Beta2AR agonist: -2; rCAG binder: 0; V-ATPase pHluor: 4

Results for Cc1ccc(-c2ccc(/C=C/C(=O)c3ccccc3)o2)cc1 ?
MPTP block: 10; Exocytosis inh: 68*; T cell HTS: 127; Beta2AR agonist: 13; rCAG binder: 21; V-ATPase pHluor: 4

What do the screens show for `O=C(OC12CCCN(C1)/C(=C/c1cccnc1)C2)c1cccc(F)c1` (stereo not drawn)?
rCAG binder: 6

What do the screens show for `Cc1cc(C)n(C(=O)c2sc3cc(F)ccc3c2Cl)n1`?
T cell HTS: 0.0*

Results for Cc1cc(C)cc(C(=O)OCCN(C)C2CN(Cc3cn(Cc4ccccc4F)nn3)S(=O)(=O)C2)c1 (stereo not drawn) ?
rCAG binder: -1

How did COc1cc(/C=C/C(=O)c2ccc(NS(=O)(=O)c3ccc(C)cc3)cc2)cc(OC)c1O do in these assays?
MPTP block: 2; Exocytosis inh: 1; T cell HTS: 384; Beta2AR agonist: -15; rCAG binder: 47*; V-ATPase pHluor: 113*

How did CCCCCCCN(c1ccccc1)[C@@H]1C[C@H]2CCCC(=O)N3CC[C@@H](C1)[C@@H]23 do in these assays?
MPTP block: -1; Exocytosis inh: -2; Beta2AR agonist: 91*; rCAG binder: -3; V-ATPase pHluor: -2

What do the screens show for `COc1ccc(OC)c(C(C[N+](=O)[O-])c2c(C)cc3ccccn23)c1` (stereo not drawn)?
MPTP block: 6; Exocytosis inh: 75*; T cell HTS: 519; Beta2AR agonist: 6; rCAG binder: 10; V-ATPase pHluor: 3

What do the screens show for `Cc1[nH]nc2c1C(c1cnn(C)c1)C(C#N)=C(N)O2` (stereo not drawn)?
MPTP block: 0; Exocytosis inh: -5; T cell HTS: 59*; Beta2AR agonist: -2; rCAG binder: 1; V-ATPase pHluor: 4

Results for COc1ccc(/C=C/c2nc(-c3ccccc3O)n[nH]2)cc1OC ?
MPTP block: 12; Exocytosis inh: 65*; T cell HTS: 252; Beta2AR agonist: 10; rCAG binder: 48*; V-ATPase pHluor: 2

How did O=C(Cn1c(-c2cncs2)nc2ccccc21)N1CCOCC1 do in these assays?
rCAG binder: 6

Results for Cc1cc(NS(=O)(=O)c2ccc(NC(=O)Nc3cccc(Cl)c3)cc2)no1 ?
MPTP block: 11; Exocytosis inh: 2; T cell HTS: 412; Beta2AR agonist: 3; rCAG binder: 68*; V-ATPase pHluor: 0

Results for COc1cc(C(=O)Nc2nnc(-c3sccc3C)s2)cc(OC)c1OC ?
MPTP block: 2; Exocytosis inh: 6; T cell HTS: 80*; Beta2AR agonist: -5; rCAG binder: 4; V-ATPase pHluor: 0

High-throughput results: PubChem, several laboratories
